Test [1] concerns MDA-MB-231. The test can be described thus: Inhibition of cell migration of human MDA-MB-231 cells at 10 uM incubated for 48 hrs by wound healing assay. It counts as functional, cell-based. The essentials: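 MDA-MB-231 monolayer grown overnight to confluence and scratched with a pipette tip. Debris washed off with L15 medium, then cells kept in serum-free L15 with compound (1 and 10 µM) for 48 h. Migration into the wound photographed by phase-contrast microscopy at 0, 24 and 48 h.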

Another test concerns the target T1, Interstitial collagenase (Homo sapiens, UniProt P03956).
T1 sequence (P03956 whole entry): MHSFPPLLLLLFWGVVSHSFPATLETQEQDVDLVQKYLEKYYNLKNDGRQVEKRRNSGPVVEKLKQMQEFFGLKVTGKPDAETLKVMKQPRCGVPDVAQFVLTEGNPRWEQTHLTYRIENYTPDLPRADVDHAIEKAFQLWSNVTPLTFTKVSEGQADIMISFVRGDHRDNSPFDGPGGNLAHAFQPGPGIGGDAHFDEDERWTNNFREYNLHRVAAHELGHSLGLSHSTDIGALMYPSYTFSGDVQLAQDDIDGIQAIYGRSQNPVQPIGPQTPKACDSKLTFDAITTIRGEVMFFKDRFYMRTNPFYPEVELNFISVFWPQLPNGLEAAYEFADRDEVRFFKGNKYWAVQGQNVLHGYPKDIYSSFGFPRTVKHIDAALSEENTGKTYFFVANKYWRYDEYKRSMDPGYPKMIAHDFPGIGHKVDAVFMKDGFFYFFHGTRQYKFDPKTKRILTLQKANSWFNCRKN
The test can be described thus: Inhibition of human recombinant MMP1 catalytic domain incubated for 20 mins by fluorimetric assay. In outline:
(§1)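 Diluted recombinant MMP enzyme pre-incubated 20 min at room temperature with varied inhibitor concentrations in 50 mM Tris–HCl, 150 mM NaCl, 5 mM CaCl2, 0.05% Brij-35, pH 7.5; total assay volume 100 µl.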

For test [2], the target named is T2, 72 kDa type IV collagenase (Homo sapiens, UniProt P08253). The test can be described thus: Inhibition of human recombinant MMP2 catalytic domain incubated for 20 mins by fluorimetric assay. In outline: as §1
Target sequence in this assay (P08253 whole entry, the tested form may be a part): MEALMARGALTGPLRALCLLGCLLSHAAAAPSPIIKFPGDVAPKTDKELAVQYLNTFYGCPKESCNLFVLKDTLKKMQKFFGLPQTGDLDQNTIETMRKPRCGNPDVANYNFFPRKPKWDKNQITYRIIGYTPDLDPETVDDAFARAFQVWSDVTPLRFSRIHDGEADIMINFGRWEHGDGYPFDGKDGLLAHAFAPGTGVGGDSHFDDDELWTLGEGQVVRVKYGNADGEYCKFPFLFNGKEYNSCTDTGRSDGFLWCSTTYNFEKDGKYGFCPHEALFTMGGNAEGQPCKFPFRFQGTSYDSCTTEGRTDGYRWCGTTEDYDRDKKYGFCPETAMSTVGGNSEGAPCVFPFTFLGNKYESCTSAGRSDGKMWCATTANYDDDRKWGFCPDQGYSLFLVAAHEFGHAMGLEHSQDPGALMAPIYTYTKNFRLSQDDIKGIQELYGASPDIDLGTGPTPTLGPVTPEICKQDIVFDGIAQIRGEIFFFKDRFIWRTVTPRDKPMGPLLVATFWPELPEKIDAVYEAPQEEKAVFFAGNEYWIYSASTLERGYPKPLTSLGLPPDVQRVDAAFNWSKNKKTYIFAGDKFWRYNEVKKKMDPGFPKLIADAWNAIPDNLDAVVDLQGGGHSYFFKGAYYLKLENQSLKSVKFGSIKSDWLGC
Test [3] has as its target T3, Stromelysin-1 (Homo sapiens, UniProt P08254). The test can be described thus: Inhibition of human recombinant MMP3 catalytic domain incubated for 20 mins by fluorimetric assay. The essentials: as §1
The target in test [4] is T4, Matrix metalloproteinase-9 (Homo sapiens, UniProt P14780). The test can be described thus: Inhibition of human recombinant MMP9 catalytic domain incubated for 20 mins by fluorimetric assay. The essentials: as §1
T4 sequence (P14780 whole entry, the tested form may be a part): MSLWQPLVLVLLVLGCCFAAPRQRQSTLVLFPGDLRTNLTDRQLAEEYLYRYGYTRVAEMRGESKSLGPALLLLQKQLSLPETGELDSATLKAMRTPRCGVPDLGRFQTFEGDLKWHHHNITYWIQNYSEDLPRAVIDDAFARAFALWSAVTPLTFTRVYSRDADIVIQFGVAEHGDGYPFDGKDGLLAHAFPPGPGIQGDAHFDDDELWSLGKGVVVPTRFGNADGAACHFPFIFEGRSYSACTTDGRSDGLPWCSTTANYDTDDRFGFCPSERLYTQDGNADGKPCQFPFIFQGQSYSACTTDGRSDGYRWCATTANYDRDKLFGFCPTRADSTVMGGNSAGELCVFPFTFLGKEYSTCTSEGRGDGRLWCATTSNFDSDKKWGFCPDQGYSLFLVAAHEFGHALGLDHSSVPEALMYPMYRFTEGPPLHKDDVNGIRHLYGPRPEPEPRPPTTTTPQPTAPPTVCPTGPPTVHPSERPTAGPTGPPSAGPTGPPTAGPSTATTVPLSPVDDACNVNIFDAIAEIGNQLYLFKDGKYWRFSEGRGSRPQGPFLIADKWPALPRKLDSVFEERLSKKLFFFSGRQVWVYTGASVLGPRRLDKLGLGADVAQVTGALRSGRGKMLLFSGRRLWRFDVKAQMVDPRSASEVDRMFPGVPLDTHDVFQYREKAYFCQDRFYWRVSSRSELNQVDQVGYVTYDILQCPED
Test [5] concerns the target T5, Macrophage metalloelastase (Homo sapiens, UniProt P39900). The test can be described thus: Inhibition of human recombinant MMP12 catalytic domain incubated for 20 mins by fluorimetric assay. In outline:
as §1

In test [6] the target is T6, Collagenase 3 (Homo sapiens, UniProt P45452). The test can be described thus: Inhibition of human recombinant MMP13 catalytic domain incubated for 20 mins by fluorimetric assay. In outline:
as §1

Test [7] concerns the target T7, Interstitial collagenase (Homo sapiens) (UniProt P03956).
T7 sequence (whole entry): T1 sequence (P03956 whole entry)
The test can be described thus: Inhibition of human recombinant MMP1 catalytic domain at 10 uM incubated for 20 mins by fluorimetric assay. In outline: as §1

For test [8], the target named is T2, 72 kDa type IV collagenase. The test can be described thus: Inhibition of human recombinant MMP2 catalytic domain at 10 uM incubated for 20 mins by fluorimetric assay. In outline: as §1
Target sequence in this assay (P08253 110-660 limits assumed): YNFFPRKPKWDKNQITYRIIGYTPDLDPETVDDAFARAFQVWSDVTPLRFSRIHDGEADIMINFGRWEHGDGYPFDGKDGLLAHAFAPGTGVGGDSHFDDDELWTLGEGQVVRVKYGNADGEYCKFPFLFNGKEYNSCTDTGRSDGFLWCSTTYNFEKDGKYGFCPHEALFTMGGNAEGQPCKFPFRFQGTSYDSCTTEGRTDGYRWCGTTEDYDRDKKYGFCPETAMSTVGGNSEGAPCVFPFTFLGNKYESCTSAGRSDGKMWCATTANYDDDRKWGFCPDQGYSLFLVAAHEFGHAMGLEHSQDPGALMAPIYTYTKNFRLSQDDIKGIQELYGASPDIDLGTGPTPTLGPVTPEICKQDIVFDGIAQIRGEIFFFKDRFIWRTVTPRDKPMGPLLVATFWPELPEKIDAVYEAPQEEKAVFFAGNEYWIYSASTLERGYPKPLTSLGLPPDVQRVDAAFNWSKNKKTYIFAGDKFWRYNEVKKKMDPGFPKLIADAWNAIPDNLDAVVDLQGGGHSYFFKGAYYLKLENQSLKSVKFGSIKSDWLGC
Test [9] addresses T3, Stromelysin-1. The test can be described thus: Inhibition of human recombinant MMP3 catalytic domain at 10 uM incubated for 20 mins by fluorimetric assay. In outline: as §1
Test [10] addresses T4, Matrix metalloproteinase-9. The test can be described thus: Inhibition of human recombinant MMP9 catalytic domain at 10 uM incubated for 20 mins by fluorimetric assay. In outline: as §1
Test [11] has as its target T5, Macrophage metalloelastase. The test can be described thus: Inhibition of human recombinant MMP12 catalytic domain at 10 uM incubated for 20 mins by fluorimetric assay. In outline:
as §1

Test [12] has as its target T6, Collagenase 3. The test can be described thus: Inhibition of human recombinant MMP13 catalytic domain at 10 uM incubated for 20 mins by fluorimetric assay. The essentials:
as §1

The test system of test [13] is MDA-MB-231. The test can be described thus: Inhibition of MMP2 protein expression in human MDA-MB-231 cells at 50 uM incubated for 24 hrs by Western blot. It counts as functional, cell-based. In outline:
(§2)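 MDA-MB-231 cells co-incubated with 20 ng/ml TPA and test compound at 50 µM for 24 h, then lysed. Lysates centrifuged 10000g, 10 min, 4 °C, run on 10% SDS–PAGE, transferred to PVDF, blocked overnight at 4 °C in TBST with 5% skim milk. Probed with anti-MMP-2 and anti-MMP-9 antibodies; GAPDH as loading control.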
For orientation: In western blotting, separated proteins are transferred to a membrane and probed.

Test [14] has as its system MDA-MB-231. The test can be described thus: Inhibition of active MMP9 protein expression in human MDA-MB-231 cells at 50 uM incubated for 24 hrs by Western blot. The class given is functional, cell-based. The essentials:
as §2

The subject of test [15] is MDA-MB-231. The test can be described thus: Inhibition of pro-MMP9 protein expression in human MDA-MB-231 cells at 50 uM incubated for 24 hrs by Western blot. It counts as functional, cell-based. In outline: as §2
In test [16] the test system is MDA-MB-231. The test can be described thus: Effect on cell proliferation of human MDA-MB-231 cells at 50 uM incubated for 24 hrs. The class given is functional, cell-based.

Activity calls are given as the source filed them. The calls are words filed in the database; no cut-off is given here.

T3 sequence (P08254 whole entry, the tested form may be a part): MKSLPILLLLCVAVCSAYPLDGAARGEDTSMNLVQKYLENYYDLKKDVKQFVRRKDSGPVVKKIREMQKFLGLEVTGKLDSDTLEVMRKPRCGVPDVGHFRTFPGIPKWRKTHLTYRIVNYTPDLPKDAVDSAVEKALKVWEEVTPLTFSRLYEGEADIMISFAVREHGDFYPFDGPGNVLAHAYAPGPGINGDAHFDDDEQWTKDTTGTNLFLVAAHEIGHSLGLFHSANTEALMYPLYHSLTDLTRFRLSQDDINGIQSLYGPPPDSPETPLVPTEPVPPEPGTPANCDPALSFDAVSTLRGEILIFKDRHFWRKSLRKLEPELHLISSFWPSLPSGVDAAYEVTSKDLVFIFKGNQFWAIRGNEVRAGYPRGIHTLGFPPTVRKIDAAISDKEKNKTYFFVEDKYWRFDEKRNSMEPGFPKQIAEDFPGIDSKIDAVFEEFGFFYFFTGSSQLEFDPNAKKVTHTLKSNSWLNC
T5 sequence (P39900 whole entry, the tested form may be a part): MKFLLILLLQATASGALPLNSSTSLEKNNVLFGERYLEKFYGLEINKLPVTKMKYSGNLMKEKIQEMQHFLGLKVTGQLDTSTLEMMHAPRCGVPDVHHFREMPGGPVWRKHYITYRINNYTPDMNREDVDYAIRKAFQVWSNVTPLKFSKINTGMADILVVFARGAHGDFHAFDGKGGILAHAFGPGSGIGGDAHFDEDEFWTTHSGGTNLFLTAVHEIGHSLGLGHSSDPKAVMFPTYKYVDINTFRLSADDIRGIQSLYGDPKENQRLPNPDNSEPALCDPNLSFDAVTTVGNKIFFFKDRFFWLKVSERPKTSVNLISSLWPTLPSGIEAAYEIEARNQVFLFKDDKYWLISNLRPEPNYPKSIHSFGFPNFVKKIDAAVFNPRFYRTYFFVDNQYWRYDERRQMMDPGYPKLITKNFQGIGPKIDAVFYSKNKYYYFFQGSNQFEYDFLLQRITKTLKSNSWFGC

`COC(=O)[C@@H](Cc1ccc(O)c(O)c1)OC(=O)/C=C/c1ccc(O)c2c1[C@H](C(=O)OC)[C@@H](c1ccc(O)c(O)c1)O2` [DIMETHYL LITHOSPERMATE]: the inhibition result in the test with MDA-MB-231 [1], in the test on MDA-MB-231 [13] and in the test on MDA-MB-231 [14] was “Active” each time. For the same compound, the IC50 (commonly the concentration that inhibits the measured activity by half) at Interstitial collagenase came to 8.23 µM; in [2], 11.6 µM; on Stromelysin-1 [3] it was 8.15 µM; in test [4], 0.99 µM; in [5], 0.67 µM; at Collagenase 3 [6] it was 18.5 µM. Besides, the inhibition (in test [7]; in test [8]; at Stromelysin-1 [9]; in [10]; in test [11]; at Collagenase 3 [12]) was more than 30% throughout. Moreover, the inhibition result in the test on MDA-MB-231 [15] and with MDA-MB-231 [16] was “inactive” in each case.

The values are drawn from ChEMBL document CHEMBL2046344, “Natural products as a gold mine for selective matrix metalloproteinases inhibitors” (Bioorg Med Chem, 2012).
